From ChEMBL document CHEMBL4190227, “Syntheses, toxicities and anti-inflammation of H2S-donors based on non-steroidal anti-inflammatory drugs” (Eur J Med Chem, 2017)
The source made the active and inactive calls. The rule behind the calls is not given here.

Legend:
[1] = tested on: HepG2; test: Cytotoxicity against human HepG2 cells assessed as reduction in cell survival after 24 hrs by MTT assay; format: cell-based; settings: HepG2, 24 h
[2] = Drug degradation in phosphate buffer assessed as H2S release by measuring test compound half life at 40 uM measured every 5 mins in presence of TECP by UV-Vis spectrometry; format: physicochemical
Procedure, shortened: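 Sulfide release at 37.5 °C: donor (40 mM THF stock) added to pH 7.4 phosphate buffer with 1.0 mM TECP; aliquots taken every 5 min into methylene blue cocktail (zinc acetate, N,N-dimethyl-1,4-phenylenediamine, FeCl3 in HCl), A670 read 15 min later; H2S from Na2S calibration curve; concentration vs time curve; four independent experiments.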

[3] = tested on: L02; test: Cytotoxicity against human LO2 cells assessed as reduction in cell survival after 24 hrs by MTT assay; format: cell-based; settings: L02, 24 h
[4] = Drug degradation in phosphate buffer assessed as H2S release by measuring test compound half life at 40 uM measured every 5 mins in presence of L-cysteine by UV-Vis spectrometry; format: physicochemical
Procedure, shortened: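 Sulfide release at 37.5 °C: donor (40 mM THF stock) added to pH 7.4 phosphate buffer with 1.0 mM L-cysteine; aliquots taken every 5 min into zinc acetate/N,N-dimethyl-1,4-phenylenediamine/FeCl3 in HCl, A670 read 15 min later; H2S quantified against Na2S standard curve (5–150 μM); release curve plotted vs time; four independent experiments.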

[5] = tested on: RAW264.7; test: Antiinflammatory activity in mouse RAW264.7 cells assessed as increase in LPS-induced HO-1 expression at 100 uM incubated for 24 hrs post LPS induction by ELISA relative to contol; format: functional
Procedure, shortened: (§1)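 LPS (1 μg/mL) for 4 h, then compound at 10, 50, 100 μM for 24 h; cells lysed in RIPA, spun 12,000×g 10 min, protein normalised by BCA to 0.1 mg/mL; target (TNF-α, HO-1, IL-10 or COX-2) quantified by sandwich ELISA kit with mouse-specific polyclonal antibodies; four independent experiments.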

[6] = tested on: RAW264.7; test: Antiinflammatory activity in mouse RAW264.7 cells assessed as increase in LPS-induced IL10 levels at 10 to 100 uM incubated for 24 hrs post LPS induction by ELISA; format: functional, cell-based; procedure, shortened: as §1
[7] = tested on: RAW264.7; test: Antiinflammatory activity in mouse RAW264.7 cells assessed as increase in IL10 levels at 10 to 100 uM measured after 24 hrs in absence of LPS by ELISA; format: functional, cell-based
Procedure, shortened: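 Macrophages exposed 24 h to 10, 50, 100 μM without LPS; lysates (RIPA, 12,000×g spin) normalised by BCA to 0.1 mg/mL protein; IL-10 measured by mouse-specific sandwich ELISA kit; four independent experiments, mean ± SD.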

[8] = (§2) Cytotoxicity against mouse RAW264.7 cells assessed as cell viability at 10 to 100 uM treated for 24 hrs post LPS induction by MTT assay; format: cell-based; settings: RAW264.7 cells, read-out: Activity
Procedure, shortened: (§3)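 Macrophages in high-glucose DMEM + 10% heat-inactivated FBS, 2 mM glutamine, 37 °C, 5% CO2; exposed 24 h to 10, 50, 100 μM with or without LPS 1 μg/mL; MTT added 4 h, formazan dissolved in DMSO, A570, expressed as % of control; four independent experiments.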

[9] = target: T1, Nitric oxide synthase, inducible (Mus musculus) (UniProt P29477); test: Inhibition of iNOS in mouse RAW264.7 cells assessed as reduction in LPS-induced NO production administered for 24 hrs post LPS induction by Griess method; format: cell-based
T1 sequence (whole entry): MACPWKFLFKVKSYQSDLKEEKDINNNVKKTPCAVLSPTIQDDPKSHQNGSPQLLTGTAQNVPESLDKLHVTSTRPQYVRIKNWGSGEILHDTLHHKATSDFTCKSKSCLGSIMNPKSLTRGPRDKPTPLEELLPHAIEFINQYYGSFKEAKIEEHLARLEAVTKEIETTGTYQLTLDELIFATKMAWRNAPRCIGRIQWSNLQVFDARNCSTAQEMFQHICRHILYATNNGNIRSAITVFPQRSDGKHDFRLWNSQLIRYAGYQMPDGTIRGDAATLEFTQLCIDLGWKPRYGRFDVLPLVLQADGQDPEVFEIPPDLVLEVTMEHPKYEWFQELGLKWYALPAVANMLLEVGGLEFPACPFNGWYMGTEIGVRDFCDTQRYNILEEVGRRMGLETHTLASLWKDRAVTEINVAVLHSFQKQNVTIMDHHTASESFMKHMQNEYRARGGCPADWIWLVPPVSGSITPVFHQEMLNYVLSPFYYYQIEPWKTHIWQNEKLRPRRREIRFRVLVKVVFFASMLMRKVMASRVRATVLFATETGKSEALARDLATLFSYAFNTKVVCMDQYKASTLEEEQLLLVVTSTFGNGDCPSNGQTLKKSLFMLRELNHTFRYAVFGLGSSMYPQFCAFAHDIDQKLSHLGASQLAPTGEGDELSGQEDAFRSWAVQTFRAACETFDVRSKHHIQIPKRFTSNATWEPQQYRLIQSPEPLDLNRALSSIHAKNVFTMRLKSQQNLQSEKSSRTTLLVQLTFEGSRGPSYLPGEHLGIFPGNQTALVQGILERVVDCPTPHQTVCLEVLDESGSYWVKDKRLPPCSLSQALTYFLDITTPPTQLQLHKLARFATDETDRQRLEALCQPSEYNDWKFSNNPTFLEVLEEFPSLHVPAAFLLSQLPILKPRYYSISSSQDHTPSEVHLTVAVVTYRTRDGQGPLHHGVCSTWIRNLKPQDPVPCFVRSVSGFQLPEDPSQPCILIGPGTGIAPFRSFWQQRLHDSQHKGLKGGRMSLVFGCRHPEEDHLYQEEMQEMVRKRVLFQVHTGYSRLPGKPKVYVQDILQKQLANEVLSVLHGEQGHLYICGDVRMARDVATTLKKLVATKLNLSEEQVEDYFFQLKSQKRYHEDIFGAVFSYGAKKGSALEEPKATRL
Procedure, shortened: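 RAW264.7 cells stimulated with LPS 1 μg/mL for 4 h, then compound (10, 50, 100 μM) for 24 h; culture medium reacted with Griess reagents I and II, absorbance 570 nm; nitrite from sodium nitrite standard curve (0–100 μM in medium); four independent experiments, mean ± SD.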

[10] = tested on: RAW264.7; test: Antiinflammatory activity in mouse RAW264.7 cells assessed as reduction in LPS-induced TNFalpha levels incubated for 24 hrs post LPS induction by ELISA; format: functional, cell-based; procedure, shortened: as §1
[11] = tested on: RAW264.7; test: Inhibition of LPS-induced COX2 expression in mouse RAW264.7 cells at 10 to 100 uM incubated for 24 hrs post LPS induction by ELISA; format: functional, cell-based; procedure, shortened: as §1
[12] = tested on: RAW264.7; test: Antiinflammatory activity in mouse RAW264.7 cells assessed as increase in LPS-induced HO-1 expression incubated for 24 hrs post LPS induction by ELISA; format: functional, cell-based; procedure, shortened: as §1
[13] = (§4) Cytotoxicity against mouse RAW264.7 cells assessed as cell viability at 10 to 100 uM treated for 24 hrs in absence of LPS by MTT assay; format: cell-based; settings: RAW264.7 cells, read-out: Activity; procedure, shortened: as §3
[14] = species: Danio rerio; test: Toxicity in AB zebrafish embryo assessed as reduction in hatching rate of embryos up to 5 uM measured at 48 hrs post fertilization by dissecting light microscopic analysis; format: organism-based; settings: in vivo
Procedure, shortened: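 AB embryos exposed from 4 to 72 hpf to compound (0.5–20 μM) or DMF vehicle (1:1000), one embryo per well; hatch rate scored at 48 hpf; n=100 per group in three replicates; three independent experiments, mean ± SD.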

[15] = tested on: RAW264.7; test: as §2; format: cell-based; settings: raw264.7, 24 h, 100 µM; procedure, shortened: as §3
[16] = tested on: RAW264.7; test: Antiinflammatory activity in mouse RAW264.7 cells assessed as LPS-induced TNFalpha levels at 100 uM incubated for 24 hrs post LPS induction by ELISA relative to control; format: functional; procedure, shortened: as §1
[17] = species: Danio rerio; test: Toxicity in AB zebrafish embryo assessed as rate of embryo malformation at 0.5 to 20 uM measured at 96 hrs post fertilization by stereoscopic dissecting light microscopic analysis relative to DMF; format: organism-based; settings: in vivo
Procedure, shortened: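 AB embryos exposed from 4 hpf through 96 hpf to compound or DMF vehicle (1:1000); malformations scored at 96 hpf under stereoscopic dissecting microscope; 100 embryos per group in three replicates; three independent experiments, mean ± SD.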

[18] = tested on: RAW264.7; test: as §4; format: cell-based; settings: raw264.7, 24 h, 100 µM; procedure, shortened: as §3
[19] = tested on: RAW264.7; test: Inhibition of LPS-induced COX2 expression in mouse RAW264.7 cells at 100 uM incubated for 24 hrs post LPS induction by ELISA relative to control; format: functional; settings: RAW264.7, 24 h, read-out: INH; procedure, shortened: as §1

Compound | half-life at 40 µM [2] | IC50 [1] | IC50 [3] | also measured
NC(=S)c1ccccc1 | 0.9 min | – | – | –
O=C(/C=C/c1ccccc1)Oc1ccc(-c2cc(=S)ss2)cc1 | 1.9 min | 1080 µM | 536 µM | –
Oc1ccc(-c2cc(=S)ss2)cc1 | 3.9 min | – | – | –
NC(=S)c1ccc(OC(=O)/C=C/c2ccccc2)cc1 | 4.4 min | 410 µM | > 800 µM | –
O=C(CCCCC1CCSS1)Oc1ccc2ccc(=O)oc2c1 (stereo not drawn) | – | 917 µM | 2540 µM | half-life at 40 µM [4]: 4.6 min
NC(=S)c1ccc(OC(=O)c2ccc(Cl)cc2)cc1 | 14.4 min | 1060 µM | > 800 µM | –
COc1ccc2cc(C(C)C(=O)Oc3ccc(C(N)=S)cc3)ccc2c1 (stereo not drawn) [ATB-346] | 13.4 min | 228 µM | 3610 µM | fold change (FC) [5]: <=2; Activity [6]: Active; Activity [7]: Active; viability at 24 h, up to 100 µM [8]: 70 to 110%; inhibition [9]: Dose-dependent effect; Activity [10]: Dose-dependent effect; inhibition [11]: Active; Activity [12]: Dose-dependent effect; viability at 24 h, up to 100 µM [13]: 70 to 110%
CC1=C(CC(=O)Oc2ccc(C(N)=S)cc2)c2cc(F)ccc2/C1=C\c1ccc([S+](C)[O-])cc1 (stereo not drawn) | 3.1 min | 1080 µM | 1480 µM | –
COc1ccc2c(c1)c(CC(=O)Oc1ccc(-c3cc(=S)ss3)cc1)c(C)n2C(=O)c1ccc(Cl)cc1 | 1.8 min | 3290 µM | 337 µM | fold change (FC) [5]: <=2; Activity [6]: Active; Activity [7]: Active; Activity [14]: Toxic; Activity [15]: Non-Toxic; Activity [16]: 5 - 20%; inhibition [9]: Dose-dependent effect; Activity [17]: 2%; Activity [10]: Dose-dependent effect; inhibition [11]: Active; Activity [12]: Dose-dependent effect; Activity [18]: Non-Toxic
O=C(O)CCCCC1CCSS1 (stereo not drawn) [LIPOIC ACID, ALPHA] | – | – | – | half-life at 40 µM [4]: 118 min
CC(C)Cc1ccc(C(C)C(=O)Oc2ccc(-c3cc(=S)ss3)cc2)cc1 (stereo not drawn) | 1.4 min | 923 µM | 889 µM | fold change (FC) [5]: >3; Activity [6]: Active; inhibition at 100 µM [19]: 60%; Activity [7]: Active; viability at 24 h, up to 100 µM [8]: 70 to 110%; Activity [16]: 5 - 20%; inhibition [9]: Dose-dependent effect; Activity [10]: Dose-dependent effect; Activity [12]: Dose-dependent effect; viability at 24 h, up to 100 µM [13]: 70 to 110%

Second part, led by results:

half-life at 40 µM [2] | Compound | IC50 [1] | IC50 [3] | also measured
3.1 min | COc1ccc2cc(C(C)C(=O)Oc3ccc(-c4cc(=S)ss4)cc3)ccc2c1 (stereo not drawn) | 1120 µM | 1040 µM | –
7.1 min | NC(=S)c1ccc(OC(=O)c2ccccc2Cl)cc1 | 1060 µM | 1090 µM | –
9.8 min | CC(C(=O)Oc1ccc(C(N)=S)cc1)c1cccc(C(=O)c2ccccc2)c1 (stereo not drawn) | 1070 µM | 1180 µM | –
3.3 min | CC(C(=O)Oc1ccc(C(N)=S)cc1)c1ccc(-c2ccccc2)c(F)c1 (stereo not drawn) | 1680 µM | > 800 µM | –
3.4 min | CC(C(=O)Oc1ccc(-c2cc(=S)ss2)cc1)c1cccc(C(=O)c2ccccc2)c1 (stereo not drawn) | 1280 µM | 544 µM | –
